Measured values from ChEMBL document CHEMBL4725466, “Discovery and SAR of Novel Disubstituted Quinazolines as Dual PI3Kalpha/mTOR Inhibitors Targeting Breast Cancer” (ACS Med Chem Lett, 2020).
In brackets after ≈: the same amount, converted by molar mass. Activity calls are given as the source filed them. The calls are words filed in the database; no cut-off is given here.

Legend:
MCF7 [1] = assay: Antiproliferative activity against human MCF7 cells assessed as cell viability at 10 uM after 48 hrs by celltiter-glo 2D luminescent assay relative to control; format: functional; settings: read-out: Activity
How it was run: (§1)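 2D CellTiter-Glo luminescent viability screen, single 10 μM compound concentration, in MDA-MB-468, MDA-MB-231 and MCF7 breast cancer cells and in normal human dermal fibroblasts; output reported as percent of viable cells.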

[2] = Half life in CD1 mouse liver microsomes at 1 uM incubated for 60 mins under shaking condition by LC-MS/MS analysis; format: ADME, Microsome
How it was run: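 Metabolic stability in mouse liver microsomes with test compound at 1 μM; result expressed as t1/2 (min).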

MDA-MB-231 = assay: Antiproliferative activity against human MDA-MB-231 cells assessed as cell viability at 10 uM after 48 hrs by celltiter-glo 2D luminescent assay relative to control; format: functional; settings: read-out: Activity; how it was run: as §1
MCF7 [3] = assay: Antiproliferative activity against human MCF7 cells assessed as reduction in cell viability after 48 hrs by celltiter-glo 3D luminescent assay; format: functional, cell-based; settings: MCF7, 48 h
How it was run: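 MCF7 cells grown in 3D culture, viability read by CellTiter-Glo 3D luminescence; dose–response curves run up to 15 μM to derive IC50.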

[4] = Kinetic aqueous solubility of compound in 2% DMSO/Phosphate buffer saline incubated for 90 mins under shaking condition by; format: physicochemical; settings: 2% DMSO/phosphate buffered saline, read-out: Kinetic_solubility
How it was run: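 Maximum kinetic aqueous solubility measured in 2% DMSO/phosphate-buffered saline, pH 7.4.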

[5] = Cytotoxicity against human primary fibroblasts assessed as cell viability at 10 uM after 48 hrs by celltiter-glo 2D luminescent assay relative to control; format: cell-based, Fibroblast; settings: read-out: Activity; how it was run: as §1
MDA-MB-468 = assay: Antiproliferative activity against human MDA-MB-468 cells assessed as cell viability at 10 uM after 48 hrs by celltiter-glo 2D luminescent assay relative to control; format: functional; settings: read-out: Activity; how it was run: as §1
[6] = biological target: T1, PI3-kinase p110-alpha/p85-alpha (Homo sapiens) (UniProt P27986+P42336); assay: Inhibition of human PI3K p110alpha/p85alpha at 10 uM using PIP2 as substrate incubated for 10 mins followed by ATP addition and measured after 30 mins in presence of 10 uM ATP by HTRF assay; format: protein-complex assay
[7] = biological target: T2, Serine/threonine-protein kinase mTOR (Homo sapiens, UniProt P42345); assay: Inhibition of human mTOR at 10 uM using 4EBP1 as substrate after 120 mins by [gamma-33P]-ATP assay
How it was run: (§2)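 Single-point kinase screen by HotSpot radioisotope filter binding assay; compound at 10 μM with 10 μM ATP, reported as percent inhibition of PI3Kα and mTOR.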

[8] = biological target: PI3-kinase p110-alpha/p85-alpha (Homo sapiens, UniProt P42336); assay: Inhibition of human PI3K p110alpha/p85alpha using PIP2 as substrate incubated for 10 mins followed by ATP addition and measured after 30 mins in presence of 10 uM ATP by HTRF assay; format: protein-complex assay
[9] = biological target: T2, Serine/threonine-protein kinase mTOR; assay: Inhibition of human mTOR at 10 uM using 4EBP1 as substrate after 120 mins by [gamma-33P]-ATP assay relative to control; how it was run: as §2
[10] = biological target: T1, PI3-kinase p110-alpha/p85-alpha (Homo sapiens); assay: Inhibition of human PI3K p110alpha/p85alpha at 10 uM using PIP2 as substrate incubated for 10 mins followed by ATP addition and measured after 30 mins in presence of 10 uM ATP by HTRF assay relative to control; format: protein-complex assay

PI3-kinase p110-alpha/p85-alpha, sequence (P27986 whole entry): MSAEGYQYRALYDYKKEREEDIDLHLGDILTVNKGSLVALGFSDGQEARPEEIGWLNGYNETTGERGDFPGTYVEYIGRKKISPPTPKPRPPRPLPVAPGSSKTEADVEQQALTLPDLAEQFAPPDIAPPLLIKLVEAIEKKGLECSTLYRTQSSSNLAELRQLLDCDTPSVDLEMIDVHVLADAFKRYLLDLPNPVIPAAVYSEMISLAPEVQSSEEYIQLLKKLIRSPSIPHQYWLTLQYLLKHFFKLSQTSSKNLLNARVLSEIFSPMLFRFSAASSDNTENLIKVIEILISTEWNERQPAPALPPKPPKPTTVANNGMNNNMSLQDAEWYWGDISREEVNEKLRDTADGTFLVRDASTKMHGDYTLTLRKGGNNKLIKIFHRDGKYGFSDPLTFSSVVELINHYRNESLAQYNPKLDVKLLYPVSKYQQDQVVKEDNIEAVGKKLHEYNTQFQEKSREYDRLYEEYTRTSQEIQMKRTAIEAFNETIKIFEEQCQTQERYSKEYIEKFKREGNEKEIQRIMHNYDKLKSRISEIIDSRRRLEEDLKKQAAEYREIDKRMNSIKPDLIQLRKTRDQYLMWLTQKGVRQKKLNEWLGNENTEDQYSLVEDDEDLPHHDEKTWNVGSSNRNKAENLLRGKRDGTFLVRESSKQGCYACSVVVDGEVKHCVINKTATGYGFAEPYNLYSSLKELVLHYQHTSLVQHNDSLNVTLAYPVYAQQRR
PI3-kinase p110-alpha/p85-alpha, sequence (P42336 whole entry): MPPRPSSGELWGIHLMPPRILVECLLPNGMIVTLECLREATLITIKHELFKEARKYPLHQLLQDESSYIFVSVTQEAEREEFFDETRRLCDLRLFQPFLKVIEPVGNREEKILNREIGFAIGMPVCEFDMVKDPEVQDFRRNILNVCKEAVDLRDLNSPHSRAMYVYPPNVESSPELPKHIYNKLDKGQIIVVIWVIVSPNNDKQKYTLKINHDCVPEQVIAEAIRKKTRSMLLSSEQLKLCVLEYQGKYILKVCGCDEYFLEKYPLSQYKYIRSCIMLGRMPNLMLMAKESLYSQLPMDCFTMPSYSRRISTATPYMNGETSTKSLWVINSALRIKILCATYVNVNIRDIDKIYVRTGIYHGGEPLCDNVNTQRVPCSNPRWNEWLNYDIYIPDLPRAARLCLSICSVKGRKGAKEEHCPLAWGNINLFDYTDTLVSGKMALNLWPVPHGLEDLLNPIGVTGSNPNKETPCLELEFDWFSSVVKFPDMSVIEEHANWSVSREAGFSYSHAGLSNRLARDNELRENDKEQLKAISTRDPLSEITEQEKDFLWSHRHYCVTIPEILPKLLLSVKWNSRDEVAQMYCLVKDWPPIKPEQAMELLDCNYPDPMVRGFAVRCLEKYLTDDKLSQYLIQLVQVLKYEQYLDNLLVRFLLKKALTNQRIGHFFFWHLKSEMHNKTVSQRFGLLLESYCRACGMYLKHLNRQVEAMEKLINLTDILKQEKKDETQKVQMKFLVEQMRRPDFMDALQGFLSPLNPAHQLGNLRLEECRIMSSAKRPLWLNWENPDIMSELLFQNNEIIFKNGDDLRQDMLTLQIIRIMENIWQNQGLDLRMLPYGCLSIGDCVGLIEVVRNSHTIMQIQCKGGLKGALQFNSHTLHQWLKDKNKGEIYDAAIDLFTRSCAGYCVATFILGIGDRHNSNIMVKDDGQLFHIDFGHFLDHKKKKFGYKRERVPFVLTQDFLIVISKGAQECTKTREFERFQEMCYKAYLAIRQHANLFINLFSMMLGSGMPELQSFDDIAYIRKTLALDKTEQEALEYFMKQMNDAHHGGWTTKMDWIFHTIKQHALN

Compound | viability at 10 µM (MCF7 [1]) [%] | half-life at 1 µM [2] [min] | viability at 10 µM (MDA-MB-231) [%] | IC50 (MCF7 [3]) [µM] | solubility kinetic at 1.5 h [4] [µM] | viability at 48 h, 10 µM [5] [%] | viability at 10 µM (MDA-MB-468) [%] | inhibition [6] | inhibition [7] | IC50 [8] [µM] | inhibition [9] [%] | inhibition [10] [%]
O=C(Nc1ccccc1)Nc1ccc(-c2nc(N3CCOCC3)c3ccccc3n2)cc1 | 35 | > 60 | 140 | 1.2 | 8.1 (≈ 3.45 µg/mL) | 99 | 80 | Active | Active | 0.012 |  | 
Oc1cccc(-c2nc(N3CCOCC3)c3oc4ncccc4c3n2)c1 [PI-103] |  | 7.1 |  |  | 3.4 (≈ 1.18 µg/mL) | 42 |  |  |  |  |  | 
O=C(Nc1ccc(-c2nc(N3CCOCC3)c3ccccc3n2)cc1)Nc1ccc(S(=O)(=O)Nc2ccccc2)cc1 |  | 23.5 |  |  | < 2 |  |  | Active | Active |  | 75 | 63
O=C(Nc1ccc(-c2nc(N3CCOCC3)c3ccccc3n2)cc1)Nc1ccc(S(=O)(=O)Nc2ccc(F)cc2)cc1 |  | > 60 |  |  | < 2 |  |  | Active | Active |  | 60 | 54
CCC(=O)c1ccc(NC(=O)Nc2ccc(-c3nc(N4CCOCC4)c4ccccc4n3)cc2)cc1 |  | > 60 |  |  | 4 (≈ 1.93 µg/mL) |  |  | Active | Active |  | 73 | 77
O=C(NCCO)Nc1ccc(-c2nc(N3CCOCC3)c3ccccc3n2)cc1 | 31 | 53.1 | 146 | 0.7 | 200 (≈ 78.7 µg/mL) | 95 | 65 | Active | Active | 0.185 |  | 
N#Cc1cccc(-c2nc(N3CCOCC3)c3ccccc3n2)c1 |  |  |  |  |  |  |  | Active | Active |  |  | 
O=C(Nc1ccc(CO)cc1)Nc1ccc(-c2nc(N3CCOCC3)c3ccccc3n2)cc1 | 7 | > 60 | 208 | 0.2 | 14.3 (≈ 6.51 µg/mL) | 86 | 60 | Active | Active | 0.0024 |  | 
Oc1ccc(-c2nc(N3CCOCC3)c3ccccc3n2)cn1 |  |  |  |  |  |  |  | Active | Active |  |  | 
CCOC(=O)c1ccc(Nc2nc(N3CCOCC3)c3ccccc3n2)cc1 |  |  |  |  |  |  |  | Active | Active |  |  | 
O=C(Nc1ccc(-c2nc(N3CCOCC3)c3ccccc3n2)cc1)Nc1cccc(CO)c1 | 13 | > 60 | 138 | 0.3 | 8.2 (≈ 3.74 µg/mL) | 94 | 47 | Active | Active | 0.0072 |  | 
O=S(=O)(Nc1ncccn1)c1ccc(Nc2nc(N3CCOCC3)c3ccccc3n2)cc1 |  |  |  |  |  |  |  | Active | Active |  |  | 
O=C(Nc1ccc(CCO)cc1)Nc1ccc(-c2nc(N3CCOCC3)c3ccccc3n2)cc1 | 7 | 38.2 | 192 | 0.3 | 5.9 (≈ 2.77 µg/mL) | 63 | 74 | Active | Active | 0.00141 |  | 
O=C(Nc1ccc(-c2nc(N3CCOCC3)c3ccccc3n2)cc1)Nc1cncnc1 | 21 | 24.5 | 138 | 1.6 | 2.7 (≈ 1.15 µg/mL) | 88 | 56 |  |  | 0.114 |  | 
N=C(N)NS(=O)(=O)c1ccc(NC(=O)Nc2ccc(-c3nc(N4CCOCC4)c4ccccc4n3)cc2)cc1 | 30 | > 60 | 152 | 0.3 | 6.1 (≈ 3.33 µg/mL) | 92 | 51 | Active | Active | 0.0185 |  | 
O=C(O)c1cccc(-c2nc(N3CCOCC3)c3ccccc3n2)c1 |  |  |  |  |  |  |  | Active | Active |  |  | 
O=C(Nc1ccc(-c2nc(N3CCOCC3)c3ccccc3n2)cc1)Nc1ccc(S(=O)(=O)Nc2nccs2)cc1 | 40 | > 60 | 140 | 1.8 | 3.1 (≈ 1.82 µg/mL) | 95 | 59 | Active | Active | 0.0261 |  | 
CS(=O)(=O)Nc1ccc(NC(=O)Nc2ccc(-c3nc(N4CCOCC4)c4ccccc4n3)cc2)cc1 | 8 | 60 | 137 |  | 6.9 (≈ 3.58 µg/mL) | 38 | 66 | Active | Active | 0.0062 |  | 
O=S(=O)(Nc1ccccn1)c1ccc(Nc2nc(N3CCOCC3)c3ccccc3n2)cc1 |  |  |  |  |  |  |  | Active | Active |  |  | 
N=C(N)NS(=O)(=O)c1ccc(Nc2nc(N3CCOCC3)c3ccccc3n2)cc1 |  | 44.9 |  |  | 22.7 (≈ 9.7 µg/mL) |  |  | Active | Active | 5.9 |  | 
CNC(=O)Nc1ccc(-c2nc(N3CCOCC3)c3ccccc3n2)cc1 | 34 | 8 | 180 |  | 192 (≈ 69.8 µg/mL) | 71 | 96 | Active | Active | 0.186 |  | 
NS(=O)(=O)c1ccc(NC(=O)Nc2ccc(-c3nc(N4CCOCC4)c4ccccc4n3)cc2)cc1 | 8 | > 60 | 114 | 0.2 | < 2 | 84 | 33 | Active | Active | 0.0034 |  | 
CC(=O)c1ccc(Nc2nc(N3CCOCC3)c3ccccc3n2)cc1 |  |  |  |  |  |  |  | Active | Active |  |  | 
O=C(Nc1ccc(-c2nc(N3CCOCC3)c3ccccc3n2)cc1)Nc1ccc(S(=O)(=O)Nc2ccccn2)cc1 |  | 37.8 |  |  | < 2 |  |  | Active | Active |  |  | 84
CNC(=O)c1ccc(NC(=O)Nc2ccc(-c3nc(N4CCOCC4)c4ccccc4n3)cc2)cc1 | 12 | > 60 | 66 | 0.3 | < 2 | 80 | 54 | Active | Active | 0.0025 |  | 
O=C(Nc1ccc(-c2nc(N3CCOCC3)c3ccccc3n2)cc1)Nc1ccc(S(=O)(=O)Nc2ccc(F)cc2F)cc1 |  | > 60 |  |  | 4.3 (≈ 2.65 µg/mL) |  |  | Active | Active |  | 70 | 56
NS(=O)(=O)c1ccc(Nc2nc(N3CCOCC3)c3ccccc3n2)cc1 |  |  |  |  |  |  |  | Active | Active |  |  | 
CCOC(=O)c1ccc(NC(=O)Nc2ccc(-c3nc(N4CCOCC4)c4ccccc4n3)cc2)cc1 |  | 30.5 |  |  | < 2 |  |  | Active | Active |  | 81 | 73
O=C(Nc1ccc(-c2nc(N3CCOCC3)c3ccccc3n2)cc1)Nc1ccc(S(=O)(=O)Nc2ncccn2)cc1 |  | > 60 |  |  | 13.6 (≈ 7.92 µg/mL) |  |  | Active | Active |  |  | 83
CC(=O)c1ccc(NC(=O)Nc2ccc(-c3nc(N4CCOCC4)c4ccccc4n3)cc2)cc1 | 22 | > 60 | 74 |  | 2 (≈ 0.935 µg/mL) | 20 | 42 | Active | Active | 0.0166 |  | 
